# Measurements taken from ChEMBL document CHEMBL1287782, “Design, synthesis, and characterization of BK channel openers based on oximation of abietane diterpene derivatives” (Bioorg Med Chem, 2010).
# Target: Calcium-activated potassium channel subunit alpha-1 (Homo sapiens) (UniProt Q12791)
# Assay: Activation of human BK alpha channel expressed in CHO-K1 cells assessed as ionic current at 30 uM by patch clamp electrophysiological assay relative to control
# Format: cell-based
# Method in brief: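 Automated population patch clamp (64-hole PPC) on CHO-K1 cells stably expressing hBKα. Internal (mM): 140 KCl, 1.0 MgCl2, 20 HEPES, pH 7.25–7.3. External (mM): 137 NaCl, 4.0 KCl, 1.0 MgCl2, 2.0 CaCl2, 10 glucose, 20 HEPES, pH 7.4. Cells suspended in external solution with 20 µM BAPTA-AM before loading. Step to +100 mV from holding potential; current at 30 µM compound as % of drug-free control; n = 8.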
# Chain of Calcium-activated potassium channel subunit alpha-1 (Homo sapiens) (Q12791 whole entry): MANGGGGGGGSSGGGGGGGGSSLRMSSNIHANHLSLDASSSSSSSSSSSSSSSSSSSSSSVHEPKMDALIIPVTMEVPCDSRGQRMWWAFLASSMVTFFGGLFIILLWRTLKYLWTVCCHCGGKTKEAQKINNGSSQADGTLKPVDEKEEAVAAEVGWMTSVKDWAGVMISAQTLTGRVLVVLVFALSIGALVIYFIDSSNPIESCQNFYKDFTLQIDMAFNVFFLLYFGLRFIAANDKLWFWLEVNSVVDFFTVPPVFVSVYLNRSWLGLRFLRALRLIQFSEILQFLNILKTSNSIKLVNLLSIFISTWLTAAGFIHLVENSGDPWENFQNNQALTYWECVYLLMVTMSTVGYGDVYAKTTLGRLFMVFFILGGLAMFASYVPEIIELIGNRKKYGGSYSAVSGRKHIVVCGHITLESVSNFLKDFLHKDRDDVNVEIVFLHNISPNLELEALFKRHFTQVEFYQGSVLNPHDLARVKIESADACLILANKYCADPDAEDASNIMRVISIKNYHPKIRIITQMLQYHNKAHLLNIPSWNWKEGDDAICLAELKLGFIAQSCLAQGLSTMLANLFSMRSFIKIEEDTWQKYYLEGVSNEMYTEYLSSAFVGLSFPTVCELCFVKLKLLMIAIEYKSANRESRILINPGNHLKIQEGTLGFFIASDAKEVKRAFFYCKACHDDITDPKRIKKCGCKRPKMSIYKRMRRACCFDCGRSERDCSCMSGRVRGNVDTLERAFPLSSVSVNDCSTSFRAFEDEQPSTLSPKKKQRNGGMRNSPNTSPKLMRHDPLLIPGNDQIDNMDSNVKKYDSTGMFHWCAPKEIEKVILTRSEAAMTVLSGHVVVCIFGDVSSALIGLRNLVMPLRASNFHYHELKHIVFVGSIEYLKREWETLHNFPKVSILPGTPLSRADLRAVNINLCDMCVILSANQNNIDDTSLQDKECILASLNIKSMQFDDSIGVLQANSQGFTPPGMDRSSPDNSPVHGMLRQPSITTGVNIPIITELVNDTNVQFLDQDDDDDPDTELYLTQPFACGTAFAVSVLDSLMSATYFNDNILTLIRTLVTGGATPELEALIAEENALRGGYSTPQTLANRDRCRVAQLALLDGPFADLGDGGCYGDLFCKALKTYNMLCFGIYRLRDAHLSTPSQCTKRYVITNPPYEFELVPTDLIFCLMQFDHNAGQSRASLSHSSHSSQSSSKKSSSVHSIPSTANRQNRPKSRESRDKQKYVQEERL
row,SMILES,Activity [%]
1,CC(C)c1c(Cl)cc2c(c1Cl)/C(=N/O)C[C@H]1[C@](C)(C(=O)O)CCC[C@]21C,137
2,C#CCO/N=C1\C[C@H]2[C@@](C)(C(=O)O)CCC[C@]2(C)c2cc(OCCCc3ccccc3)ccc21,166
3,CCO/N=C1\C[C@H]2[C@](C)(C(=O)O)CCC[C@]2(C)c2cc(Cl)c(C(C)C)c(Cl)c21,212
4,CO/N=C1\C[C@H]2[C@](C)(C(=O)O)CCC[C@]2(C)c2cc(Br)c(C(C)C)cc21,216
5,CO/N=C1\C[C@H]2[C@@](C)(C(=O)O)CCC[C@]2(C)c2cc(OCCCc3ccccc3)ccc21,151
6,CC(C)=CCO/N=C1\C[C@H]2[C@](C)(C(=O)O)CCC[C@]2(C)c2cc(Cl)c(C(C)C)c(Cl)c21,126
7,C[C@]1(C(=O)O)CCC[C@]2(C)c3cc(OCCCc4ccccc4)ccc3/C(=N/OCc3ccccc3)C[C@@H]12,152
8,CO/N=C1\C[C@H]2[C@](C)(C(=O)O)CCC[C@]2(C)c2cc(Cl)c(C(C)C)c(Cl)c21,213
9,CC(C)c1cc2c(cc1Br)[C@@]1(C)CCC[C@@](C)(C(=O)O)[C@@H]1C/C2=N\O,162
10,CO/N=C1\C[C@H]2[C@](C)(C(=O)O)CCC[C@]2(C)c2c(Cl)c(Cl)c(C(C)C)c(Cl)c21,235
11,CO/N=C1\C[C@H]2[C@@](C)(C(=O)O)CCC[C@]2(C)c2cc(O)ccc21,103
12,CC(C)c1c(Cl)cc2c(c1Cl)/C(=N/OCc1ccccc1)C[C@H]1[C@](C)(C(=O)O)CCC[C@]21C,151
13,CO/N=C1\C[C@H]2[C@](C)(C(=O)O)CCC[C@]2(C)c2ccc(C(C)C)cc21,153
14,CC(C)c1ccc2c(c1)/C(=N/O)C[C@H]1[C@](C)(C(=O)O)CCC[C@]21C,121
15,CCCCCCCO/N=C1\C[C@H]2[C@](C)(C(=O)O)CCC[C@]2(C)c2cc(Cl)c(C(C)C)c(Cl)c21,111
16,C=CCO/N=C1\C[C@H]2[C@](C)(C(=O)O)CCC[C@]2(C)c2ccc(C(C)C)cc21,182
17,C[C@]1(C(=O)O)CCC[C@]2(C)c3cc(OCCCc4ccccc4)ccc3/C(=N/OCCCc3ccccc3)C[C@@H]12,134
18,CO/N=C1/c2ccc(OCCCc3ccccc3)cc2[C@@]2(C)CCC[C@](C)(C(=O)O)[C@@H]2C1O (some centres not stated),125
19,CC(C)c1c(Cl)c(Cl)c2c(c1Cl)/C(=N/O)C[C@H]1[C@](C)(C(=O)O)CCC[C@]21C,229
20,CC(C)c1c(Cl)cc2c(c1Cl)/C(=N/OCC1CCCCC1)C[C@H]1[C@](C)(C(=O)O)CCC[C@]21C,129
21,CC(C)O/N=C1\C[C@H]2[C@](C)(C(=O)O)CCC[C@]2(C)c2cc(Cl)c(C(C)C)c(Cl)c21,184

# More lines, now with the values ahead:
row,Activity [%],SMILES
1,142,C#CCO/N=C1\C[C@H]2[C@](C)(C(=O)O)CCC[C@]2(C)c2ccc(C(C)C)cc21
2,138,CC(C)=CCO/N=C1\C[C@H]2[C@@](C)(C(=O)O)CCC[C@]2(C)c2cc(OCCCc3ccccc3)ccc21
3,123,CC(C)c1ccc2c(c1)/C(=N/OCc1ccccc1)C[C@H]1[C@](C)(C(=O)O)CCC[C@]21C
4,124,CC(C)c1c(Cl)cc2c(c1Cl)C(=O)C[C@H]1[C@](C)(C(=O)O)CCC[C@]21C
5,297,C=CCO/N=C1\C[C@H]2[C@](C)(C(=O)O)CCC[C@]2(C)c2cc(Cl)c(C(C)C)c(Cl)c21
6,237,C=CCO/N=C1\C[C@H]2[C@](C)(C(=O)O)CCC[C@]2(C)c2cc(Br)c(C(C)C)cc21
7,134,C[C@]1(C(=O)O)CCC[C@]2(C)c3cc(OCCCc4ccccc4)ccc3/C(=N/O)C[C@@H]12
8,100,CC(C)c1ccc2c(c1)C(=O)C[C@H]1[C@](C)(C(=O)O)CCC[C@]21C
9,192,CCCO/N=C1\C[C@H]2[C@](C)(C(=O)O)CCC[C@]2(C)c2cc(Cl)c(C(C)C)c(Cl)c21
10,107,C[C@]1(C(=O)O)CCC[C@]2(C)c3cc(OCCCc4ccccc4)ccc3/C(=N/OCCCc3ccccc3)C(O)[C@@H]12 (some centres not stated)
11,166,CC(C)c1cc2c(cc1Br)[C@@]1(C)CCC[C@@](C)(C(=O)O)[C@@H]1CC2=O
12,261,C#CCO/N=C1\C[C@H]2[C@](C)(C(=O)O)CCC[C@]2(C)c2cc(Cl)c(C(C)C)c(Cl)c21
13,181,CC(C)c1c(Cl)cc2c(c1Cl)/C(=N/OCC1CC1)C[C@H]1[C@](C)(C(=O)O)CCC[C@]21C
14,143,CC(C)c1ccc2c(c1)/C(=N/OCCCc1ccccc1)C[C@H]1[C@](C)(C(=O)O)CCC[C@]21C
15,145,CC(C)CCO/N=C1\C[C@H]2[C@](C)(C(=O)O)CCC[C@]2(C)c2cc(Cl)c(C(C)C)c(Cl)c21
16,160,C=CCO/N=C1\C[C@H]2[C@@](C)(C(=O)O)CCC[C@]2(C)c2cc(OCCCc3ccccc3)ccc21
